Compound activity deposited in PubChem by Johns Hopkins Ion Channel Center.
This is a sample that favours compounds with a hit; in the whole collection about 3.5% have one here.
MrgX1 ag: agonists of human MrgX1 receptor; Q96LB2; hit rate 0.44% among 310,000; AID 588627; B-score at 10 µM; MrgX1-HEK293 cells, Fluo-4 calcium fluorescence, agonist mode; active compounds read high;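 active = calcium response B-score plate-corrected fluorescence ratio at least 3 library SD, with starting fluorescence B-score inside 5 SD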
Target sequence (Q96LB2 whole entry, looked up): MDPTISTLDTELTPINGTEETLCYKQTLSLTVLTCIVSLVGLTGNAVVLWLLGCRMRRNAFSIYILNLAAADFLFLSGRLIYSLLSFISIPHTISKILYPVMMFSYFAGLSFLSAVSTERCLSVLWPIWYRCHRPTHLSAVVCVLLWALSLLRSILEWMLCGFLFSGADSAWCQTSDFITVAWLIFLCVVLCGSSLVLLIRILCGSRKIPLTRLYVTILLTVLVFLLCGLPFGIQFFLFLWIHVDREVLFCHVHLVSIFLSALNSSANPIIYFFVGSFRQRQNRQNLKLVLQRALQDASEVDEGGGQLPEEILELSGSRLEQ
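System – MrgX1-expressing HEK293 cells · Incubation – cells plated overnight, dye loaded 0.5 h 37 °C, 0.5 h room temperature · Technique – kinetic Fluo-4 NW fluorescence of intracellular calcium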
MrgX1 PAM: human MrgX1 positive allosteric modulation, primary screen; hit rate 0.63% among 310,000; MrgX1-HEK293, Fluo-4 calcium flux, FDSS; active compounds read high; B-score at 10 µM;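 active = plate-corrected calcium response at least 3 library SD above typical, normal starting fluorescence, not activating the receptor alone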;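 also: compound read alongside a low EC10 to EC30 dose of BAM8-22 agonist; peak minus trough fluorescence over baseline measured at the second addition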
RGS4 act: RGS4 potentiation or activation. AID 463111. HEK293 M3R/inducible RGS4, carbachol calcium flux Fluo4; active compounds read low. hit rate 0.92% among 310,000. B-score at 10 µM;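 active = B-score of the integrated calcium signal more than 4 SD below the library mean, with starting fluorescence not abnormally high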;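 also: negative B-score means reduced calcium response which marks RGS4 activation or potentiation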
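Also added: carbachol at ECmax as muscarinic agonist stimulus; Assay system: HEK293 cells with stable M3R and inducible RGS4; Timing: overnight RGS4 induction, 30 min dye load 37 °C, 20 min compound RT; Measured by: Fluo4-AM (2 µM) calcium-flux fluorescence, kinetic read.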
MrgX1 antagonist: human MrgX1 receptor antagonism, primary screen | hit rate 1.3% among 310,000 | B-score at 10 µM | MRGX1-HEK293 calcium flux, Fluo-4, BAM8-22 antagonism; active compounds read low | Q96LB2;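 active = calcium-response B-score plate-corrected more than 3 library SD below zero, starting fluorescence within 5 deviations, no agonist response on first addition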;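 also: peak minus trough fluorescence over baseline after final BAM8-22 challenge near maximal dose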
RGS4 block: inhibitors of human RGS4 | P49798 | HEK293 M3R/RGS4 inducible, Fluo-4 calcium flux; active compounds read high; triggered by carbachol at its EC20 | B-score at 10 µM | hit rate 0.45% among 310,000;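 active = B-score, a plate-corrected calcium signal, over three deviations above library mean, with baseline fluorescence within five deviations of library mean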;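 also: RGS4 expression induced by doxycycline in cells with stable M3 receptor; B-score is computed from the integrated fluorescence ratio over baseline after carbachol; higher B-score means a larger calcium signal and so more RGS4 inhibition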
Target sequence (P49798 whole entry, looked up): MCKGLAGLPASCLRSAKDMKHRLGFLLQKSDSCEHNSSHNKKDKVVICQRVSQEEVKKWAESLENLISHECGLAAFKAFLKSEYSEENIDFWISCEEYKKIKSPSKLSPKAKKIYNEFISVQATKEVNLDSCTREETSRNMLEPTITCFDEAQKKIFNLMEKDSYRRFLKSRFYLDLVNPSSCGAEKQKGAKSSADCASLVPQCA
MrgX1 PAM conf: confirmation of human MrgX1 receptor positive allosteric modulators | shares compounds with MrgX1 PAM | MrgX1-HEK293, Fluo-4 calcium fluorescence, FDSS | activation (ratio percentage), % at 10 µM | hit rate 13% among 1,200;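 active = ratio at least 3 SD above the weak peptide control, stable starting fluorescence, no direct agonism earlier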;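 also: compound followed by low BAM8-22 agonist challenge near EC20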
HEK293 Ca flux: counter-screen for MrgX1 antagonists: effect in parental HEK293 cells | Fluo-4 calcium fluorescence, FDSS | AID 624111 | shares compounds with MrgX1 antagonist | hit rate 2% among 4,000 | fluorescence ratio F(max-min)/F0 at 10 µM;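 active = duplicate-averaged calcium fluorescence ratio at least three times the standard deviation of buffer wells, a nonspecific response in parental cells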
HEK293 Ca counter: counter-screen for MrgX1 allosteric activators: effect in parental HEK293 cells | shares compounds with MrgX1 antagonist | parental HEK293 calcium flux, Fluo-4 fluorescence ratio; active compounds read high | fluorescence ratio F(max-min)/F0 at 10 µM | hit rate 0.4% among 4,000 | AID 624114;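 active = calcium fluorescence ratio, averaged over duplicates, at least 3 SD of the buffer-well ratio, meaning a nonspecific response in receptor-free cells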;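 also: untransfected parental HEK293 lacking MrgX1 used as counterscreen for MrgX1 allosteric activators; fluorescence change taken during the second addition on a kinetic imager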
HEK293 Ca cntr2: MrgX1 activator counter-screen hit in parental HEK293 cells; shares compounds with MrgX1 antagonist; Fluo-4 calcium fluorescence (FDSS); active compounds read high; fluorescence ratio F(max-min)/F0 at 10 µM; hit rate 8.7% among 4,000; AID 624115;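 active = calcium fluorescence ratio at least three times the spread of buffer wells, meaning a non-specific response in parental cells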
An asterisk follows results filed as active; i = inactive; . = no result shown.

SMILES	MrgX1 ag	MrgX1 PAM	RGS4 act	MrgX1 antagonist	RGS4 block	MrgX1 PAM conf	HEK293 Ca flux	HEK293 Ca counter	HEK293 Ca cntr2
Cc1ccccc1Oc1ncnc2oc(-c3ccccc3)cc12	i	18*	i	i	i	44%*	i	i	i
Cc1nc(Oc2ccccc2)c2oc3ccccc3c2n1	i	34*	i	i	i	25%*	i	i	i
CC(C)N(c1ccccc1)c1ccc(NC(=O)COC(=O)CCN2C(=O)c3cccc([N+](=O)[O-])c3C2=O)cc1	i	i	i	i	i	.	.	.	.
CCC(C(=O)OCC(=O)N(C)c1c(N)n(Cc2ccccc2)c(=O)[nH]c1=O)c1ccccc1 (configuration not stated)	i	i	i	i	i	.	.	.	.
FC(F)Sc1ccc(NC(=S)NC2CCCC2)cc1	i	6.8*	i	i	i	i	i	i	i
CCN1CCN(C(=O)C2CCN(Cc3nc(-c4cccc(Cl)c4)oc3C)CC2)CC1	i	i	i	i	i	.	.	.	.
Cc1nn(C)c(C)c1C(C)NC(=O)c1cc(COc2ccc(F)c(F)c2)on1 (configuration not stated)	i	i	i	i	i	.	.	.	.
Cc1cc(C)n2nc(C)c(-c3ccccc3)c2n1	i	i	i	i	i	.	.	.	.
COC(=O)c1ccccc1S(=O)(=O)N1CCC(C(=O)OCc2ccc([N+](=O)[O-])cc2)CC1	i	i	i	i	i	.	.	.	.
COc1ccc(C)cc1S(=O)(=O)N(C)CC(=O)NCc1ccncc1	i	i	i	i	i	.	.	.	.
O=C1NC(=Nc2ccc(Cl)cc2)/C(=C/c2ccco2)S1	i	i	i	i	i	.	.	.	.
COc1ccccc1NC(=S)N(Cc1ccccc1)Cc1ccccn1	i	6.6*	i	i	i	i	i	i	i
CCOc1ccc(C(=O)NCC(=O)OCC(=O)N2CCC(C)CC2)cc1	i	8*	i	i	i	i	i	i	i
COc1ccccc1NC(=O)C(C)Nc1ccc(C)c(Cl)c1 (configuration not stated)	i	6.9*	i	i	i	i	i	i	i
COc1ccccc1-c1nc2ccccc2nc1-c1ccccc1	i	9*	i	i	i	i	i	51*	i
O=C1Nc2cc(C(=O)N3CCOCC3)ccc2S/C1=C\c1ccccc1	i	i	i	i	i	.	.	.	.
Cc1cccc(N=C2NC(=O)/C(=C3/C(=O)N(C)c4ccccc43)S2)c1C	i	7.3*	i	i	i	i	i	i	i
CC(C)(C)OC(=O)CNC(=O)c1nc[nH]c1C(=O)N1CCc2ccccc2C1	i	i	i	i	i	.	.	.	.
COc1ccc(NC(=O)CC2SC3=NCCN3C2=O)cc1 (configuration not stated)	i	i	i	i	i	.	.	.	.
O=[N+]([O-])c1ccc(C2OCCO2)cc1CS(=O)(=O)c1ccccc1	i	i	i	i	i	.	.	.	.
O=c1[nH]c(CN2CCN(S(=O)(=O)/C=C/c3ccccc3)CC2)nc2cc(Cl)ccc12	i	i	i	i	i	.	.	.	.
COc1ccc(C2=CC(c3ccc(F)cc3)n3nnnc3N2)cc1 (configuration not stated)	i	7*	i	i	i	i	i	i	i
C[n+]1cccc(C2C(C#N)=C(N)Oc3c2ccc2ccccc32)c1 (configuration not stated)	i	i	i	i	i	.	.	.	.
Cc1cc(C)c(OCC(=O)Nc2ccccc2N2CCOCC2)c(C)c1	i	6.9*	i	i	i	i	i	i	i
COc1ccc(S(=O)(=O)N(CC(=O)NCc2ccncc2)c2ccc(C)cc2)cc1OC	i	i	i	i	i	.	.	.	.
SMILES	MrgX1 ag	MrgX1 PAM	RGS4 act	MrgX1 antagonist	RGS4 block	MrgX1 PAM conf	HEK293 Ca flux	HEK293 Ca counter	HEK293 Ca cntr2
Cc1nn(-c2ccc(N3CCCCC3)nn2)c(C)c1CCC(=O)Nc1cc(F)ccc1F	i	7.8*	i	i	i	i	i	i	i
CN(CCCC(=O)Nc1ccc(Br)cc1F)S(=O)(=O)c1ccccc1	i	i	i	i	i	.	.	.	.
CC1(C)CC(=O)c2sc(NS(=O)(=O)c3ccc(Br)cc3)nc2C1	i	13*	i	i	i	i	i	i	i
COC(=O)c1ccccc1NC(=O)COC(=O)C1CCCCC1	i	8.3*	i	i	i	i	i	i	i
Cc1cccc(/C=C2/Sc3ccc(C(=O)N4CCOCC4)cc3NC2=O)c1	i	23*	i	i	i	i	i	i	i
O=C(CCc1ccccc1)Nc1nc2n(n1)C(c1ccccc1)CC(=O)N2 (configuration not stated)	i	21*	i	i	i	i	i	i	i
Cc1ccc2nc(SCC(=O)Nc3cc(C)on3)[nH]c2c1	i	i	i	i	i	.	.	.	.
COc1ccccc1-c1nnc(SCC(=O)NC2CCS(=O)(=O)C2)n1CCc1ccccc1 (configuration not stated)	i	i	i	i	i	.	.	.	.
CCN(CC)C(=O)c1[nH]cnc1C(=O)Nc1ccc(OC)cc1	i	i	i	i	i	.	.	.	.
CN(Cc1ccc(N(C)C)cc1)C(=O)c1cc2ccccc2o1	i	12*	i	i	i	8.2%*	i	i	i
Cc1ccccc1N1C(=O)C2C3CCC(O3)C2C1=O (configuration not stated)	i	19*	i	i	i	i	i	i	i
COC(=O)c1cccc(Nc2nc(-c3ccncc3)nc3ccccc23)c1	i	i	i	i	i	.	.	.	.
CC(C)=CCC/C(C)=C/COc1ccc2ccc(=O)oc2c1	i	i	i	i	i	.	.	.	.
COc1ccc(CCN2C(=S)N(C)C(=O)C2CC(=O)Nc2ccc(F)cc2)cc1 (configuration not stated)	i	i	i	i	i	.	.	.	.
COc1ccc(N2C(=O)CCC(C(=O)N3CCN(c4ccccn4)CC3)C2c2ccc(F)cc2)cc1 (configuration not stated)	i	i	i	i	i	.	.	.	.
COc1cccc(C(=O)Nc2nnc(-c3ccc(Cl)cc3)o2)c1	i	8.4*	i	i	i	i	i	i	i
